Measurements from publication PMC8322834 (Biochemistry, 2020).
Values after ≈ are worked out from the molar mass of the structure shown. “Also recorded” adds a separate entry of the source. Non-standard residues stand in square brackets, D forms with d. Residues, ends and D or L forms follow the SMILES beside them. *: point of attachment. X1 = N=c1ccc2c(-c3ccc(C(=O)NCCCCCN4C(=O)CC(*)C4=O)cc3C(=O)O)c3ccc(N)c(S(=O)(=O)O)c3oc-2c1S(=O)(=O)O

Legend:
ADP-DnaK [1] = target: T1, ADP-DnaK (Escherichia coli, UniProt P0A6Y8); assay: steady-state fluorescence anisotropy, direct binding to ADP-DnaK; design: species or system E. coli; details: Q taken to be 1.0, Figure S3
T1 sequence (P0A6Y8 whole entry): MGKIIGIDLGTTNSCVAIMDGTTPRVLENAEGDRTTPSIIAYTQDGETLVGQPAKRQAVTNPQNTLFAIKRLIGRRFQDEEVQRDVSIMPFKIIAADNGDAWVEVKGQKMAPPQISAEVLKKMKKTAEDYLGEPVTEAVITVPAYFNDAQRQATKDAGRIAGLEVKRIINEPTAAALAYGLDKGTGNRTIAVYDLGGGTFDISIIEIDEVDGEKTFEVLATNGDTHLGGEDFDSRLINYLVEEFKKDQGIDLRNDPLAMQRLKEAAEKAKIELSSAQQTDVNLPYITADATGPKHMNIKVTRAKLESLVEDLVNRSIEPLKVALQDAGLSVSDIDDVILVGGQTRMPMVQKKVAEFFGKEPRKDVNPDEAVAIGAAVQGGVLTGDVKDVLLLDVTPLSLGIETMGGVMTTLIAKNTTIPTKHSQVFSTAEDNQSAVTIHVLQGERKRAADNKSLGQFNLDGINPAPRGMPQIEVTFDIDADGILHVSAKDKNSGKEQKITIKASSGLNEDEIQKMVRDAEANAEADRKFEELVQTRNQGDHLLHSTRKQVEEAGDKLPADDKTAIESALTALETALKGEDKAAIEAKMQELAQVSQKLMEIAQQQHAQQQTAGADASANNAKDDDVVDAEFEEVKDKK

DnaK (ADP-state) = DnaK (ADP-state) (Escherichia coli, UniProt P0A6Y8); assay: native gel electrophoresis; format: binding, E. coli
Chain of DnaK (ADP-state) (P0A6Y8 whole entry): as above
Outline: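 DnaK (5 μM) was incubated with test peptide (0–50 μM, independent samples) for 1 hr at 21.5 ± 0.5 °C. Native gels used 32 mM Tris-acetate pH 7.5 running buffer at 200 V for 5 hrs, water-cooled. DnaK band intensity profiles were fit to a sum of two Gaussians to build binding isotherms. KD1 is the mean of n = 3 independent experiments ± standard error.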

ADP-DnaK [2] = target: T1, ADP-DnaK; assay: steady-state fluorescence anisotropy, competitive binding to ADP-DnaK; design: species or system E. coli
[3] = system: nascent apoMb biosynthesis (cell-free transcription-translation); assay: cell-free expression of apoMb; format: biochemical, E. coli; details: 37 °C, 20 min
[4] = far-UV circular dichroism; format: physicochemical; details: 1.3 mM HEPES (pH 7.0), room temperature
Outline: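 Test peptide at 20 μM in 1.3 mM HEPES pH 7.0, room temperature. Far-UV spectra recorded from 190 to 260 nm in 1 nm steps at 20 s/step. Each spectrum is the average of n = 2 independent experiments. Secondary structure was deconvoluted with CONTINLL.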

[5] = system: wild-type E. coli (ATCC 25922) cells; format: cell-based; details: ATCC 25922, 18 h
DnaK/DnaJ/GrpE (K/J/E) = details: simple buffer conditions, 400 μM KLR-70, 30 °C, 1 hr
GroEL/ES = details: c.f. mix, purified GroEL (0.5 μM) / GroES (1.0 μM), 30 °C, 1 hr, Figure S5

SMILES | change in total fluorescence intensity in presence of ADP-DnaK (ADP-DnaK [1]) | Kd (DnaK (ADP-state)) [nM] | Kd (ADP-DnaK [2]) [nM] | effect on nascent apoMb expression ([3]; 150 μM peptide, Δtig S30 extract, pH 7.0, n = 3) | effect on nascent apoMb synthesis ([3]; 60 – 150 μM KLR-70, Δtig S30 extract, pH 7.0, n = 3) | effect on nascent apoMb synthesis ([3]; 200 – 400 μM KLR-70, Δtig S30 extract, pH 7.0, n = 3) | highest KLR-70 concentration not disrupting cell-free protein expression ([3]; Δtig E. coli cell-free system) | secondary structure in solution [4] | MIC [5] [µg/mL] | inhibition of K/J/E-mediated luciferase refolding (DnaK/DnaJ/GrpE (K/J/E)) | effect on GroEL/ES-mediated luciferase refolding (GroEL/ES)
CC(C)C[C@H](NC(=O)[C@H](CCCCN)NC(=O)[C@H](CCCCN)NC(=O)CNC(=O)[C@H](CCCNC(=N)N)NC(=O)[C@@H](N)CCCNC(=N)N)C(=O)N[C@@H](CC(C)C)C(=O)N[C@@H](CC(C)C)C(=O)N[C@@H](CC(C)C)C(=O)N[C@@H](CC(C)C)C(=O)N[C@@H](CCCCN)C(=O)N[C@@H](CCCCN)C(=O)N[C@@H](CCCCN)C(=O)NCC(=O)N[C@@H](CSC1CC(=O)N(CCCCCNC(=O)c2ccc(-c3c4ccc(=N)c(S(=O)(=O)O)c-4oc4c(S(=O)(=O)O)c(N)ccc34)c(C(=O)O)c2)C1=O)C(=O)O (stereo partly drawn) [KLR-70-C-AF488] (H-RRGKKLLLLLKKKGC(X1)-OH; N-terminus and C-terminus assumed) | no statistically significant changes in total fluorescence intensity |  |  |  |  |  |  |  |  |  | 
CC(C)C[C@H](NC(=O)[C@H](CCCCN)NC(=O)[C@H](CCCCN)NC(=O)CNC(=O)[C@H](CCCNC(=N)N)NC(=O)[C@@H](N)CCCNC(=N)N)C(=O)N[C@@H](CC(C)C)C(=O)N[C@@H](CC(C)C)C(=O)N[C@@H](CC(C)C)C(=O)N[C@@H](CC(C)C)C(=O)N[C@@H](CCCCN)C(=O)N[C@@H](CCCCN)C(=O)N[C@@H](CCCCN)C(=O)NCC(=O)O [KLR-70] (H-RRGKKLLLLLKKKG-OH) |  | 158 ± 73 | 890 ± 390 | does not have any influence on apoMb production | nascent protein synthesis is not disrupted | Partial inhibition of protein expression | up to 150 μM | mostly unordered; also recorded: predominantly unstructured in solution | 41 to 83 | fully inhibits K/J/E-mediated luciferase refolding | only weakly reduces the GroEL/ES-mediated refolding of luciferase
CC[C@H](C)[C@H](NC(=O)[C@@H](CCCNC(=N)N)NC(=O)[C@H](CCCNC(=N)N)NC(=O)[C@@H]1CCCN1C(=O)[C@@H]1CCCN1C(=O)[C@H](CCCNC(=N)N)NC(=O)[C@@H]1CCCN1C(=O)[C@H](CCCNC(=N)N)NC(=O)[C@@H]1CCCN1C(=O)[C@H](CC(C)C)NC(=O)[C@H](Cc1ccc(O)cc1)NC(=O)[C@@H]1CCCN1C(=O)[C@@H]1CCCN1C(=O)[C@H](CCCCN)NC(=O)[C@H](CC(=O)O)NC(=O)[C@@H](N)C(C)C)C(=O)N[C@@H](Cc1ccc(O)cc1)C(=O)N[C@@H](CC(N)=O)C(=O)N[C@H](CCCNC(=N)N)C(N)=O [Onc112, reference compound] (H-VDKPPYLPRPRPPR[dR]IYN[dR]-NH2) |  |  |  |  |  |  |  |  | 5 (≈ 2.09 µM) |  | 
